Test results taken from ChEMBL document CHEMBL1143270, “Identification of amidoheteroaryls as potent inhibitors of mutant (V600E) B-Raf kinase with in vivo activity” (Bioorg Med Chem Lett, 2009).

Columns and labels:
Format in all cases: ADME, organism-based
[1] = Clearance in Wistar rat at 3 mg/kg, iv and 10 mg/kg, po; conditions: in vivo
[2] = Half life in Wistar rat at 3 mg/kg, iv and 10 mg/kg, po; conditions: in vivo
[3] = Volume of distribution at steady state in Wistar rat at 3 mg/kg, iv and 10 mg/kg, po; conditions: in vivo, read-out: Vdss
[4] = Bioavailability in Wistar rat at 3 mg/kg, iv and 10 mg/kg, po; conditions: in vivo
Outline: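 Male Han Wistar rats. The iv dose was given as a DMA/PEG/saline (40/40/20) solution and the po dose as a 0.1% HPMC suspension.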

Row | SMILES | clearance [1] | half-life [2] | Vd [3] | bioavailability [4]
1 | CC(=O)Nc1ccc(NC(=O)c2cc(NC(=O)c3cccc(C(C)(C)C#N)c3)ccc2C)cn1 | 64 mL/min/kg | 42 min | 2.7 L/kg | 10%
2 | COc1cncc(NC(=O)c2cc(NC(=O)c3cccc(C(C)(C)C#N)c3)ccc2C)c1 | 56 mL/min/kg | 30 min | 1.7 L/kg | –
3 | Cc1ccc(NC(=O)c2cccc(C(C)(C)C#N)c2)cc1C(=O)Nc1cccnc1 | 42.5 mL/min/kg | 96 min | 2.5 L/kg | 17%
4 | Nc1ncc(NC(=O)c2cc(NC(=O)c3cccc(C(F)(F)F)c3)ccc2Cl)cc1Cl | 11 mL/min/kg | 84 min | 1.2 L/kg | 96%
5 | CNc1ccc(NC(=O)c2cc(NC(=O)c3cccc(C(C)(C)C#N)c3)ccc2C)cn1 | 53.5 mL/min/kg | 36 min | 1.7 L/kg | 15%

Other lines, results leading:

Row | clearance [1] | half-life [2] | Vd [3] | bioavailability [4] | SMILES
6 | 75.5 mL/min/kg | 36 min | 2.3 L/kg | – | Cc1ccc(NC(=O)c2cccc(C(C)(C)C#N)c2)cc1C(=O)Nc1ccc(N)nc1
7 | 9.5 mL/min/kg | 60 min | 0.8 L/kg | 30% | Cc1ccc(NC(=O)c2cccc(C(C)(C)C#N)c2)cc1C(=O)Nc1cnc(N)c(Cl)c1
8 | 8 mL/min/kg | 96 min | 1 L/kg | 78% | Cc1ccc(NC(=O)c2cccc(C(F)(F)F)c2)cc1C(=O)Nc1cnc(N)c(Cl)c1
9 | 32.5 mL/min/kg | 48 min | 1.4 L/kg | 4% | Cc1cncc(NC(=O)c2cc(NC(=O)c3cccc(C(C)(C)C#N)c3)ccc2C)c1
10 | 60 mL/min/kg | 54 min | 3.1 L/kg | 45% | Cc1ccc(NC(=O)c2cccc(C(C)(C)C#N)c2)cc1C(=O)Nc1cncc(Cl)c1
11 | 47.5 mL/min/kg | 48 min | 2.9 L/kg | 73% | Cc1ccc(NC(=O)c2cc(NC(=O)c3cccc(C(C)(C)C#N)c3)ccc2C)cn1
